In ChEMBL document CHEMBL3351296, “Synthesis, antioxidant and photoprotection activities of hybrid derivatives useful to prevent skin cancer” (Bioorg Med Chem, 2014):

Key:
[1] = Antioxidant activity of the compound assessed as reduction in absorbance of DPPH after 60 mins incubation at 35 uM by DPPH radical scavenging /microplate assay; assay type: physicochemical; conditions: 1 h
Outline: (§1)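 DPPH radical prepared in methanol. Test compounds and standards made as 10 mM DMSO stocks, diluted in methanol, and tested at […]; final DMSO […]. Samples mixed with DPPH in triplicate, kept at 37 °C protected from light, and read at 519 nm after 30 and 60 min. % scavenging = (Abs control − Abs sample)/Abs control × 100.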

[2] = Antioxidant activity of the compound assessed as reduction in absorbance of DPPH after 60 mins incubation at 100 uM by DPPH radical scavenging /microplate assay; assay type: physicochemical; conditions: 1 h; outline: as §1
[3] = In vitro photoprotection of the compound assessed as UVA to UVB ratio by Optometric 290S analyzer
Outline: (§2)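 Transmittance scans were taken from 290 to 400 nm at 2 nm intervals and compared against a reference scan. SPF, UVA protection factor and UVA/UVB ratio were calculated from the transmittance data.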

[4] = In vitro photoprotection of the compound assessed as UVA protection factor by Optometric 290S analyzer; outline: as §2
[5] = Antioxidant activity of the compound assessed as reduction in absorbance of DPPH after 60 mins incubation at 300 uM by DPPH radical scavenging /microplate assay; assay type: physicochemical; conditions: 1 h; outline: as §1
[6] = Antioxidant activity of the compound assessed as reduction in absorbance of DPPH after 60 mins incubation at 1000 uM by DPPH radical scavenging /microplate assay; assay type: physicochemical; conditions: 1 h; outline: as §1
[7] = In vitro photoprotection of the compound assessed as sun protection factor by Optometric 290S analyzer; outline: as §2
[8] = Antioxidant activity of the compound assessed as reduction in absorbance of DPPH after 60 mins incubation by DPPH radical scavenging /microplate assay; assay type: physicochemical; outline: as §1

| SMILES | inhibition (INH) [1] [%] | inhibition (INH) [2] [%] | Ratio [3] | UVAPF [4] | inhibition (INH) [5] [%] | inhibition (INH) [6] [%] | SPF [7] | IC50 [8] [µM] |
| --- | --- | --- | --- | --- | --- | --- | --- | --- |
| O=C(N/N=C/c1cc(O)cc(O)c1)c1ccc(O)cc1 | 5.6 | 11.2 | 0.6 | 4 | 26.5 | 34.2 | 5 |  |
| COc1ccc(C(=O)CC(=O)c2ccc(C(C)(C)C)cc2)cc1 |  |  | 1.8 | 39 |  |  |  |  |
| CCCCC(CC)COC(=O)C=Cc1ccc(OC)cc1 (configuration not stated) |  |  |  |  |  |  | 13 |  |
| O=C(N/N=C/c1ccc(O)cc1)c1ccc(O)cc1 | 18.4 | 38 | 0.8 | 2 | 54.4 | 65 | 3 | 275 |
| COc1ccc(/C=C/C=N/NC(=O)c2ccc(C(C)(C)C)cc2)cc1 | -6.6 | -8.3 | 1 | 4 | -5.6 | -7.1 | 4 |  |
| O=C1O[C@H]([C@@H](O)CO)C(O)=C1O [ASCORBIC ACID] | 18.8 | 77.9 |  |  | 80.7 | 81.2 |  | 64.2 |
| COc1cc(/C=C/C=N/NC(=O)c2ccc(O)cc2)ccc1O | 34.8 | 56.7 | 1.2 | 2 | 77.2 | 75.5 | 2 | 88.2 |
| CC(C)(C)c1ccc(C(=O)N/N=C/c2ccc(O)cc2)cc1 | 10.2 | 15 | 0.8 | 2 | 28.9 | 38.7 | 2 |  |
| Oc1ccc(/C=C/c2cc(O)cc(O)c2)cc1 [RESVERATROL] | 20.5 | 45.5 | 0.6 | 2 | 71.3 | 73.8 | 2 | 110 |
| CC(C)(C)c1ccc(C(=O)N/N=C/c2cc(O)cc(O)c2)cc1 | 7 | 10.9 | 0.6 | 3 | 20.1 | 31.3 | 4 |  |
| COc1ccc(/C=C/C=N/NC(=O)c2ccc(O)cc2)cc1 | -3.4 | -1.5 | 1.1 | 2 | -2.6 | 2.8 | 2 |  |
| COc1ccc(C(=O)c2ccccc2)c(O)c1 |  |  | 0.6 |  |  |  | 1 |  |
| COc1cc(/C=C/C=N/NC(=O)c2ccc(C(C)(C)C)cc2)ccc1O | 20 | 45.6 | 1.1 | 2 | 75.1 | 76.1 | 2 | 110 |
